Data taken from article PMC7880169 (Medicinal chemistry research : an international journal for …, 2020).
Read-outs that look alike come from different tables or passages of the source.

Assays:
[1] = molecular target: T1, σ1R (Cavia porcellus, UniProt Q60492); experiment: σ1R radioligand binding with [3H]; design: species or system guinea pig; details: for Ki σ2R /Ki σ1R: selectivity ratio σ2R over σ1R
Method in brief: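 Membranes from frozen whole guinea pig brain. Each tube held 3 nmol/L [3H](+)-pentazocine (28 Ci/mmol) and 8.0 mg tissue.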

[2] = In vitro microsomal stability in RLMs; format: in vitro ADME, rat; details: for microsomal CLint at 1 μM: rat, rat liver microsomes, pH 7.4
Method in brief: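 Test compound at 1 μM (spiked from 200 μM stock) in 50 mM phosphate buffer pH 7.4 with 1 mg protein/mL rat liver microsomes and 3 mM MgCl2. Mixture pre-incubated 5 min at 37 ± 0.5 °C, then started with NADPH (1 mM final) and shaken for 30 min. Aliquots taken at 0, 5, 10, 15, 20 and 30 min, quenched in ice-cold acetonitrile with internal standard, filtered and analysed by LC-MS/MS. Controls: verapamil (positive) and no-NADPH mixture (negative).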

[3] = Metabolic soft spot identification of 12 in RLMs; format: in vitro ADME, rat; details: RLMs with NADPH
Method in brief: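 Test compound at 10 μM in 50 mM phosphate buffer pH 7.4 with 1 mg protein/mL rat liver microsomes, pre-incubated 5 min at 37 ± 0.5 °C with shaking. Reaction started with NADPH (1 mM final). Samples taken at 0 min (control) and 10 min, mixed with an equal volume of ice-cold acetonitrile, vortexed 2 min and centrifuged at 10,000 g for 5 min. Supernatant analysed by LC-HRMS on a QToF.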

[4] = molecular target: T1, σ1R; details: selectivity ratio; ref Yous et al. 2005; cited from earlier work
[5] = molecular target: σ2R; details: read-out: Ki (nM ± SEM) σ2R; ref Yous et al. 2005; cited from earlier work

T1 sequence (Q60492 whole entry): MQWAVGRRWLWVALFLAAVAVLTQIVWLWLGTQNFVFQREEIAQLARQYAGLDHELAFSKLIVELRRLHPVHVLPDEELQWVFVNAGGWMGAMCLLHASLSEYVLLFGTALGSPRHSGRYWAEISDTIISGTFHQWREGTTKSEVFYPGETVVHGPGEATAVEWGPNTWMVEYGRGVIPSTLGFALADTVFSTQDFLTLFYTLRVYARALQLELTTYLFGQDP

Compound	Ki [1]	Ki σ2R /Ki σ1R [1]	microsomal CLint at 1 μM [2]	remaining unmodified at the end of 10 min incubation [3]	t1/2 (in vitro hepatic microsomal half-life) ([2]; RLMs 1 mg protein/mL, 1 μM compound, NADPH, 37 °C)	Ki σ2R /Ki σ1R [4]	Ki [5]
O=c1sc2ccccc2n1CCNC12CC3CC(CC(C3)C1)C2 [Compound 7, 3-{2-[(Adamantan-1-yl)amino]ethyl}benzo[d]thiazol-2(3H)-one]	131 ± 9.94 nM	0.5	460 µL/min/mg	–	–	–	–
CCC(=O)c1ccc2c(c1)sc(=O)n2CCNC12CC3CC(CC(C3)C1)C2 [Compound 8, 3-{2-[(Adamantan-1-yl)amino]ethyl}−6-propionylbenzo[d]thiazol-2(3H)-one]	11.2 ± 1.26 nM	6.3	160 µL/min/mg	–	–	–	–
CCC(=O)c1ccc2c(c1)sc(=O)n2CCN(C)C12CC3CC(CC(C3)C1)C2 [Compound 11, 3-{2-[(Adamantan-1-yl)(methyl)amino]ethyl}−6-propionylbenzo[d]thiazol-2(3H)-one]	12.9 ± 1.84 nM	8.7	560 µL/min/mg	–	–	–	–
CN(CCn1c(=O)sc2ccccc21)C12CC3CC(CC(C3)C1)C2 [Compound 10, 3-{2-[(Adamantan-1-yl)(methyl)amino]ethyl}benzo[d]thiazol-2(3H)-one]	12.9 ± 1.8 nM	6.6	650 µL/min/mg	–	–	–	–
CCCc1ccc2c(c1)sc(=O)n2CCN1CCCCCC1 [SN56, 3-[2-(azepan-1-yl)ethyl]-6-propylbenzo[d]thiazol-2(3H)-one, reference compound]	–	–	710 µL/min/mg	–	58.8 s	>1000	> 1000 nM

More lines, main results first:

Ki [1]	Ki σ2R /Ki σ1R [1]	microsomal CLint at 1 μM [2]	remaining unmodified at the end of 10 min incubation [3]	t1/2 (in vitro hepatic microsomal half-life) ([2]; RLMs 1 mg protein/mL, 1 μM compound, NADPH, 37 °C)	Compound	Ki σ2R /Ki σ1R [4]	Ki [5]
11.2 ± 0.68 nM	6.2	280 µL/min/mg	–	–	CCCc1ccc2c(c1)sc(=O)n2CCNC12CC3CC(CC(C3)C1)C2 [Compound 9, 3-{2-[(Adamantan-1-yl)amino]ethyl}−6-propylbenzo[d]thiazol-2(3H)-one]	–	–
7.2 ± 0.88 nM	61	370 µL/min/mg	ca. 6%	–	CCCc1ccc2c(c1)sc(=O)n2CCN(C)C12CC3CC(CC(C3)C1)C2 [Compound 12, 3-{2-[(Adamantan-1-yl)(methyl)amino]ethyl}−6-propylbenzo[d]thiazol-2(3H)-one]	–	–
